Test results taken from ChEMBL document CHEMBL1135544, “Design, synthesis, and biological activity of hybrid compounds between uramustine and DNA minor groove binder distamycin A” (J Med Chem, 2002).

test system: K562; test: In vitro antitumor activity against human chronic myeloid leukemia K562 cell line; type: functional, cell-based
Procedure, shortened: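 K562 cells grown in RPMI 1640 with 10% fetal calf serum and 2 mM glutamine at 37 °C, 5% CO2. Exposed to drug for 1 h at 37 °C in the dark, then centrifuged and washed. Seeded at 10⁴ cells/well, 8 wells per sample, and cultured 4 days. MTT read at 550 nm. IC50 is the dose giving 50% of control OD, mean of at least three experiments.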

SMILES	IC50 [µM]
O=C(O)CCCCCCn1cc(N(CCCl)CCCl)c(=O)[nH]c1=O	> 100
O=C(O)CCCCCn1cc(N(CCCl)CCCl)c(=O)[nH]c1=O	> 100
O=C(O)CCCCn1cc(N(CCCl)CCCl)c(=O)[nH]c1=O	> 100
Cn1cc(NC(=O)c2cc(NC(=O)c3cc(NC=O)cn3C)cn2C)cc1C(=O)NCCC(=N)N	> 100
O=C(O)CCCn1cc(N(CCCl)CCCl)c(=O)[nH]c1=O	> 100
Cn1cc(NC(=O)c2cc(NC(=O)c3cc(NC(=O)CCCCn4cc(N(CCCl)CCCl)c(=O)[nH]c4=O)cn3C)cn2C)cc1C(=O)NCCC(=N)N	0.11
Cn1cc(NC(=O)c2cc(NC(=O)c3cc(NC(=O)Cn4cc(N(CCCl)CCCl)c(=O)[nH]c4=O)cn3C)cn2C)cc1C(=O)NCCC(=N)N	4.06
Cn1cc(NC(=O)c2cc(NC(=O)c3cc(NC(=O)CCn4cc(N(CCCl)CCCl)c(=O)[nH]c4=O)cn3C)cn2C)cc1C(=O)NCCC(=N)N	2.54
Cn1cc(NC(=O)c2cc(NC(=O)c3cc(NC(=O)CCCn4cc(N(CCCl)CCCl)c(=O)[nH]c4=O)cn3C)cn2C)cc1C(=O)NCCC(=N)N	7.26
Cn1cc(NC(=O)c2cc(NC(=O)c3cc(NC(=O)CCCCCn4cc(N(CCCl)CCCl)c(=O)[nH]c4=O)cn3C)cn2C)cc1C(=O)NCCC(=N)N	0.14
Cn1cc(NC(=O)c2cc(NC(=O)c3cc(NC(=O)CCCCCCn4cc(N(CCCl)CCCl)c(=O)[nH]c4=O)cn3C)cn2C)cc1C(=O)NCCC(=N)N	0.07
Oc1ncc(N(CCCl)CCCl)c(O)n1 [URACIL MUSTARD]	5.1
